These results are taken from ChEMBL document CHEMBL3243954 (J Med Chem, 1979).

Data set [1] is described as follows: Retardation factor, Rm of the compound by thin-layer chromatography. It counts as physicochemical.
Data set [2] relates to Brain. Briefly: Drug uptake albino mouse brain at 15 mg equivalent of oxazepam/kg, iv after 1 mins measured per gm of tissue by thin-layer chromatography. It counts as ADME, organism-based. Particulars: in vivo.
Data set [3] relates to Brain. Briefly: Drug uptake albino mouse brain at 15 mg equivalent of oxazepam/kg, iv after 90 mins measured per gm of tissue by thin-layer chromatography. To be noted: in vivo, 1.5 h. It counts as ADME, organism-based.
In data set [4] the test system is Brain. Briefly: Drug uptake albino mouse brain at 15 mg equivalent of oxazepam/kg, iv after 3 mins measured per gm of tissue by thin-layer chromatography. Particulars: in vivo, 0.05 h. It counts as ADME, organism-based.
For data set [5], the system named is Brain. Description: Drug uptake albino mouse brain at 15 mg equivalent of oxazepam/kg, iv after 20 mins measured per gm of tissue by thin-layer chromatography. It counts as ADME, organism-based. To be noted: in vivo.
Data set [6] has as its system Brain. Briefly: Drug uptake albino mouse brain at 15 mg equivalent of oxazepam/kg, iv after 180 mins measured per gm of tissue by thin-layer chromatography. It counts as ADME, organism-based. Particulars: in vivo, 3 h.
Data set [7] relates to Brain. Description: Drug uptake albino mouse brain at 15 mg equivalent of oxazepam/kg, iv after 12 mins measured per gm of tissue by thin-layer chromatography. It is filed as ADME, organism-based. To be noted: in vivo, 0.2 h.
The test system of data set [8] is Brain. Description: Drug uptake albino mouse brain at 15 mg equivalent of oxazepam/kg, iv after 40 mins measured per gm of tissue by thin-layer chromatography. It counts as ADME, organism-based. To be noted: in vivo.
The test system of data set [9] is Brain. Briefly: Drug uptake albino mouse brain at 5 mg equivalent of oxazepam/kg, iv after 60 mins measured per gm of tissue by thin-layer chromatography. Particulars: in vivo, 1 h. It is filed as ADME, organism-based.
Data set [10] has as its system Liver. Description: Drug metabolism in albino mouse liver assessed as total metabolite concentration at 5 mg equivalent of oxazepam/kg, iv after 1 min by thin layer chromatography. It is filed as ADME, organism-based. To be noted: in vivo. In short, it runs like this: (§1)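 Liver was dried and its total radioactivity, the sum of metabolites, was measured on a carbon-tritium analyzer. Values are means of four mice (±SE).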

For data set [11], the system named is Brain. Briefly: Drug uptake albino mouse brain at 5 mg equivalent of oxazepam/kg, iv after 20 mins measured per gm of tissue by thin-layer chromatography. It counts as ADME, organism-based. Particulars: in vivo.
Data set [12] has as its system Liver. Briefly: Drug metabolism in albino mouse liver assessed as total metabolite concentration at 5 mg equivalent of oxazepam/kg, iv after 3 mins by thin layer chromatography. It counts as ADME, organism-based. Particulars: in vivo, 0.05 h. The method in brief: as §1
Data set [13] has as its system Brain. Briefly: Drug uptake albino mouse brain at 5 mg equivalent of oxazepam/kg, iv after 10 mins measured per gm of tissue by thin-layer chromatography. It counts as ADME, organism-based. Particulars: in vivo.
The test system of data set [14] is Liver. Briefly: Drug metabolism in albino mouse liver assessed as total metabolite concentration at 5 mg equivalent of oxazepam/kg, iv after 5 mins by thin layer chromatography. Particulars: in vivo. It counts as ADME, organism-based. In short, it runs like this: as §1
For data set [15], the system named is Brain. Briefly: Drug uptake albino mouse brain at 5 mg equivalent of oxazepam/kg, iv after 40 mins measured per gm of tissue by thin-layer chromatography. It counts as ADME, organism-based. To be noted: in vivo.
The subject of data set [16] is Brain. Briefly: Drug uptake albino mouse brain at 5 mg equivalent of oxazepam/kg, iv after 1 min measured per gm of tissue by thin-layer chromatography. It counts as ADME, organism-based. Particulars: in vivo.
Data set [17] has as its system Brain. Description: Drug uptake albino mouse brain at 5 mg equivalent of oxazepam/kg, iv after 240 mins measured per gm of tissue by thin-layer chromatography. It is filed as ADME, organism-based. To be noted: in vivo, 4 h.
Data set [18] deals with Brain. Briefly: Drug uptake albino mouse brain at 5 mg equivalent of oxazepam/kg, iv after 120 mins measured per gm of tissue by thin-layer chromatography. Particulars: in vivo, 2 h. It counts as ADME, organism-based.
Data set [19] has as its system Brain. Description: Drug uptake albino mouse brain at 5 mg equivalent of oxazepam/kg, iv after 3 mins measured per gm of tissue by thin-layer chromatography. It counts as ADME, organism-based. To be noted: in vivo, 0.05 h.
Data set [20] relates to Brain. Briefly: Drug uptake albino mouse brain at 5 mg equivalent of oxazepam/kg, iv after 5 mins measured per gm of tissue by thin-layer chromatography. It counts as ADME, organism-based. To be noted: in vivo.
Data set [21] has as its system Liver. Description: Drug metabolism in albino mouse liver assessed as total metabolite concentration at 5 mg equivalent of oxazepam/kg, iv after 10 mins by thin layer chromatography. It counts as ADME, organism-based. To be noted: in vivo. The method in brief:
as §1

In data set [22] the test system is Brain. Description: Drug uptake albino mouse brain at 5 mg equivalent of oxazepam/kg, iv after 2 mins measured per gm of tissue by thin-layer chromatography. It counts as ADME, organism-based. To be noted: in vivo.
Data set [23] has as its system Brain. Briefly: Drug uptake albino mouse brain at 5 mg equivalent of oxazepam/kg, iv after 30 mins measured per gm of tissue by thin-layer chromatography. It is filed as ADME, organism-based. To be noted: in vivo, 0.5 h.
In data set [24] the test system is Brain. Briefly: Drug uptake albino mouse brain at 5 mg equivalent of oxazepam/kg, iv after 6 mins measured per gm of tissue by thin-layer chromatography. It counts as ADME, organism-based. To be noted: in vivo, 0.1 h.
For data set [25], the system named is Brain. Briefly: Drug uptake albino mouse brain at 10 mg equivalent of oxazepam/kg, iv after 90 mins measured per gm of tissue by thin-layer chromatography. It is filed as ADME, organism-based. Particulars: in vivo, 1.5 h.
Data set [26] has as its system Brain. Briefly: Drug uptake albino mouse brain at 10 mg equivalent of oxazepam/kg, iv after 240 mins measured per gm of tissue by thin-layer chromatography. It counts as ADME, organism-based. To be noted: in vivo, 4 h.
Data set [27] concerns Brain. Briefly: Drug uptake albino mouse brain at 10 mg equivalent of oxazepam/kg, iv after 40 mins measured per gm of tissue by thin-layer chromatography. It counts as ADME, organism-based. To be noted: in vivo.
The subject of data set [28] is Brain. Description: Drug uptake albino mouse brain at 10 mg equivalent of oxazepam/kg, iv after 120 mins measured per gm of tissue by thin-layer chromatography. It is filed as ADME, organism-based. To be noted: in vivo, 2 h.
Data set [29] relates to Brain. Description: Drug uptake albino mouse brain at 10 mg equivalent of oxazepam/kg, iv after 10 mins measured per gm of tissue by thin-layer chromatography. It is filed as ADME, organism-based. Particulars: in vivo.
In data set [30] the test system is Brain. Description: Drug uptake albino mouse brain at 10 mg equivalent of oxazepam/kg, iv after 2 mins measured per gm of tissue by thin-layer chromatography. It counts as ADME, organism-based. To be noted: in vivo.
The test system of data set [31] is Brain. Description: Drug uptake albino mouse brain at 10 mg equivalent of oxazepam/kg, iv after 5 mins measured per gm of tissue by thin-layer chromatography. It is filed as ADME, organism-based. To be noted: in vivo.
Data set [32] relates to Brain. Description: Drug uptake albino mouse brain at 10 mg equivalent of oxazepam/kg, iv after 60 mins measured per gm of tissue by thin-layer chromatography. It counts as ADME, organism-based. To be noted: in vivo, 1 h.
The test system of data set [33] is Brain. Description: Drug uptake albino mouse brain at 10 mg equivalent of oxazepam/kg, iv after 30 mins measured per gm of tissue by thin-layer chromatography. It is filed as ADME, organism-based. Particulars: in vivo, 0.5 h.
The subject of data set [34] is Brain. Description: Drug uptake albino mouse brain at 10 mg equivalent of oxazepam/kg, iv after 20 mins measured per gm of tissue by thin-layer chromatography. It is filed as ADME, organism-based. To be noted: in vivo.
In data set [35] the test system is Brain. Briefly: Drug uptake albino mouse brain at 10 mg equivalent of oxazepam/kg, iv after 12 mins measured per gm of tissue by thin-layer chromatography. It is filed as ADME, organism-based. Particulars: in vivo, 0.2 h.
In data set [36] the test system is Brain. Briefly: Drug uptake albino mouse brain at 10 mg equivalent of oxazepam/kg, iv after 3 mins measured per gm of tissue by thin-layer chromatography. It is filed as ADME, organism-based. Particulars: in vivo, 0.05 h.
For data set [37], the system named is Brain. Briefly: Drug uptake albino mouse brain at 10 mg equivalent of oxazepam/kg, iv after 1 min measured per gm of tissue by thin-layer chromatography. It is filed as ADME, organism-based. Particulars: in vivo.
For data set [38], the system named is Brain. Briefly: Drug uptake albino mouse brain at 10 mg equivalent of oxazepam/kg, iv after 6 mins measured per gm of tissue by thin-layer chromatography. It counts as ADME, organism-based. Particulars: in vivo, 0.1 h.

Take `CCCC(=O)OC1N=C(c2ccccc2)c2cc(Cl)ccc2N[14C]1=O` (stereo not drawn): in data set [1], the Rm is 0.17. Further, the Drug uptake was found to be 16.6 nmol with Brain [2]; 38.2 nmol in the data set with Brain [3]; 17.3 nmol with Brain [4]; 25.9 nmol with Brain [5]; 22.6 nmol in the data set with Brain [6]; 19 nmol in the data set on Brain [7]. Besides, the Drug uptake in the data set on Brain [8] came out at 32 nmol.
Turning to `O=C(CCCc1ccccc1)OC1N=C(c2ccccc2)c2cc(Cl)ccc2N[14C]1=O` (stereo not drawn), the Drug uptake came out at 9.6 nmol with Brain [9]; 6.5 nmol in the data set with Brain [11]; 2.9 nmol with Brain [13]; 9.5 nmol with Brain [15]; 0.4 nmol in the data set with Brain [16]; 12.2 nmol in the data set on Brain [17]. Moreover, the Drug uptake in the data set with Brain [18] is reported as 15.1 nmol; in the data set with Brain [19] it was 0.9 nmol; in the data set with Brain [20], 0.8 nmol. This compound also registered a Rm in data set [1] of 0.65. Further, the Drug metabolism stood at 80.7 nmol/g with Liver [10], 85.9 nmol/g in the data set on Liver [12], 82.3 nmol/g in the data set with Liver [14] and 40.4 nmol/g in the data set with Liver [21].
For the compound `O=C(CCc1ccccc1)OC1N=C(c2ccccc2)c2cc(Cl)ccc2N[14C]1=O` (stereo not drawn), the Drug uptake in the data set with Brain [9] was found to be 13.6 nmol; in the data set with Brain [11], 7.1 nmol; with Brain [13], 2.2 nmol; with Brain [15], 12.1 nmol; in the data set on Brain [16] it was 0.5 nmol; with Brain [17], 6.6 nmol. The Drug uptake with Brain [18] came out at 12.2 nmol; with Brain [19] it was 0.8 nmol; in the data set on Brain [20], 1.4 nmol. This compound also came in with a Rm in data set [1] of 0.5. The Drug metabolism in the data set on Liver [10] was 40.7 nmol/g; with Liver [12], 45.6 nmol/g; with Liver [14], 34.7 nmol/g; with Liver [21] it was 32.6 nmol/g.
Turning to `CC(C)C(=O)OC1N=C(c2ccccc2)c2cc(Cl)ccc2N[14C]1=O` (stereo not drawn), the Drug uptake in the data set on Brain [9] worked out at 10.8 nmol; with Brain [22] it was 3.1 nmol; in the data set with Brain [11], 9.3 nmol; in the data set with Brain [13], 8.9 nmol; with Brain [15], 11.6 nmol; in the data set on Brain [17], 3.8 nmol. Also, the Drug uptake is reported as 5.9 nmol with Brain [18] and 5.7 nmol in the data set with Brain [20]. This compound came in with a Rm in data set [1] of 0.12.
For the compound `COC(=O)CCC(=O)OC1N=C(c2ccccc2)c2cc(Cl)ccc2N[14C]1=O` (stereo not drawn), the Drug uptake in the data set on Brain [9] turned out to be 9.8 nmol; in the data set with Brain [23] it was 10.8 nmol; with Brain [24] it was 3.8 nmol; with Brain [16] it was 0.8 nmol. For the same compound, in data set [1], the Rm was -0.03.
`CCC(CC)C(=O)OC1N=C(c2ccccc2)c2cc(Cl)ccc2N[14C]1=O` (stereo not drawn): the Drug uptake in the data set on Brain [25] came out at 20.9 nmol; in the data set with Brain [26] it was 13.5 nmol; in the data set with Brain [27] it was 18 nmol; in the data set on Brain [28] it was 20 nmol; in the data set on Brain [29], 4.8 nmol; with Brain [30], 0.8 nmol. Moreover, the Drug uptake worked out at 2 nmol in the data set with Brain [31], 23.1 nmol with Brain [32], 12.1 nmol in the data set on Brain [33] and 7.8 nmol in the data set on Brain [34]. Besides, the Rm in data set [1] amounted to 0.46.
`CCC(=O)OC1N=C(c2ccccc2)c2cc(Cl)ccc2N[14C]1=O` (stereo not drawn) displayed a Rm in data set [1] of -0.03. In addition, the Drug uptake with Brain [27] is given as 33 nmol; with Brain [35], 30.8 nmol; in the data set with Brain [36] it was 17.5 nmol; with Brain [37], 12.6 nmol; with Brain [34], 41.7 nmol; with Brain [38], 24.2 nmol.
